Laboratory results from ChEMBL document CHEMBL5036358, “The Flavonoid Baicalein Negatively Regulates Progesterone Target Genes in the Uterus in Vivo” (J Nat Prod, 2022).
Active and inactive are the calls of the source. The rule behind the calls is not given here.

Experiments:
Mus musculus [1] = assay: Inhibition of PR induced ZBTB16 expression in CD-1 mouse uterus at 25 mg/kg,ip for 7 days by Immunohistochemical staining method; format: functional, organism-based; conditions: time 7.0 day
Outline: (§1)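 Ovariectomized CD-1 mice (n=5/group) were dosed ip for 7 days with 10% DMSO, 1 mg/kg P4, 25 mg/kg compound, 1 mg/kg P4 plus 25 mg/kg compound, or 1 mg/kg P4 plus 10 mg/kg RU486. Uterine sections (5 μm) were processed with citrate retrieval and overnight 4 °C primary antibodies: GR 1:100; PR, HAND2 and ZBTB16 1:200. Staining used biotinylated secondary, ABC and DAB, and was assessed qualitatively.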

Mus musculus [2] = assay: Upregulation of HAND2 expression in CD-1 mouse uterus at 25 mg/kg, ip for 7 days by immunohistochemical staining method; conditions: time 7.0 day
[3] = Toxicity in P4 induced CD-1 mouse assessed as effect on glucose level at 25 mg/kg, ip for 7 days (Rvb=231.6 mg/dL); format: organism-based; conditions: in vivo, 168 h, time 7 day
Mus musculus [4] = assay: Effect on PR protein level in CD-1 mouse uterus at 25 mg/kg, ip for 7 days by immunohistochemical staining method; format: functional, organism-based; conditions: time 7.0 day; outline: as §1
Mus musculus [5] = assay: Upregulation of P4 induced HAND2 expression in CD-1 mouse uterus at 25 mg/kg, ip for 7 days by immunohistochemical staining method; format: functional, organism-based; conditions: time 7.0 day, in the assay text read “Downregulation” for “Upregulation”; outline: as §1
[6] = Toxicity in P4 induced CD-1 mouse assessed as effect on body weight at 25 mg/kg, ip for 7 days (Rvb= 30g); format: organism-based; conditions: in vivo, 168 h, time 7 day
Mus musculus [7] = assay: Effect on P4 induced GR expression in CD-1 mouse uterine stroma at 25 mg/kg, ip for 7 days by immunohistochemical analysis; format: functional, organism-based; conditions: time 7.0 day; outline: as §1
[8] = Toxicity in CD-1 mouse assessed as effect on glucose level at 25 mg/kg, ip for 7 days (Rvb=231.6 mg/dL); format: organism-based; conditions: in vivo, 168 h, time 7 day
[9] = Toxicity in P4 induced CD-1 mouse assessed as effect on liver weight at 25 mg/kg, ip for 7 days (Rvb= 1.3 g); format: organism-based; conditions: in vivo, 168 h, time 7 day
Mus musculus [10] = assay: Inhibition of ZBTB16 expression in CD-1 mouse uterus at 25 mg/kg, ip for 7 days by Immunohistochemical staining method; format: functional, organism-based; conditions: time 7.0 day; outline: as §1
[11] = Toxicity in CD-1 mouse assessed as effect on body weight at 25 mg/kg, ip for 7 days (Rvb= 30g); format: organism-based; conditions: in vivo, 168 h, time 7 day
Mus musculus [12] = assay: Effect on P4 induced GR expression in CD-1 mouse uterine luminal epithelium at 25 mg/kg, ip for 7 days by immunohistochemical analysis; format: functional, organism-based; conditions: Uterine lumen, time 7.0 day; outline: as §1
Glucocorticoid receptor = molecular target: T1, Glucocorticoid receptor (Homo sapiens, UniProt P04150); assay: Competitive inhibition of glucocorticoid receptor (unknown origin) by fluorescence polarization based competition assay
T1 sequence (P04150 whole entry): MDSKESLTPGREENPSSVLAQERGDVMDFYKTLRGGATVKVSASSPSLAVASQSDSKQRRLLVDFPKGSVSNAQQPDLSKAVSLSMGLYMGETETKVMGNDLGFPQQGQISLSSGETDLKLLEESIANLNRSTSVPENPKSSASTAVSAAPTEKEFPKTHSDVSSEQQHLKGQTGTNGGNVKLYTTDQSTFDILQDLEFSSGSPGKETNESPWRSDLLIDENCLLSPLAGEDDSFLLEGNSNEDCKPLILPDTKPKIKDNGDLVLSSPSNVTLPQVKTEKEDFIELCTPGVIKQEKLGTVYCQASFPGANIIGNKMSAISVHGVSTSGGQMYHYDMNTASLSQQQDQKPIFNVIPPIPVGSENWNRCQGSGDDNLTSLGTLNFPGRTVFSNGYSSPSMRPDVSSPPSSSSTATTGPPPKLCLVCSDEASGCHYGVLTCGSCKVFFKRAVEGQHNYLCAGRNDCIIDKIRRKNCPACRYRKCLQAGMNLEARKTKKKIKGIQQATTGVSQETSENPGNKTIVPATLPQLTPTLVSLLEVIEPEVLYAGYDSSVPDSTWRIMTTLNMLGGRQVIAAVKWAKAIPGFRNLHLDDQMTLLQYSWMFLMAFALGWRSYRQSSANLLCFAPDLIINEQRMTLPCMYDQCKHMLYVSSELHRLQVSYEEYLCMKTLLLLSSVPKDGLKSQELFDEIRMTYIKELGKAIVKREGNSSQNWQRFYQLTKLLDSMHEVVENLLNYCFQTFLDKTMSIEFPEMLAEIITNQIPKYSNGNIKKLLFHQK

Progesterone receptor = molecular target: T2, Progesterone receptor (Homo sapiens, UniProt P06401); assay: Competitive inhibition of progesterone receptor (unknown origin) by fluorescence polarization based competition assay
T2 sequence (P06401 whole entry): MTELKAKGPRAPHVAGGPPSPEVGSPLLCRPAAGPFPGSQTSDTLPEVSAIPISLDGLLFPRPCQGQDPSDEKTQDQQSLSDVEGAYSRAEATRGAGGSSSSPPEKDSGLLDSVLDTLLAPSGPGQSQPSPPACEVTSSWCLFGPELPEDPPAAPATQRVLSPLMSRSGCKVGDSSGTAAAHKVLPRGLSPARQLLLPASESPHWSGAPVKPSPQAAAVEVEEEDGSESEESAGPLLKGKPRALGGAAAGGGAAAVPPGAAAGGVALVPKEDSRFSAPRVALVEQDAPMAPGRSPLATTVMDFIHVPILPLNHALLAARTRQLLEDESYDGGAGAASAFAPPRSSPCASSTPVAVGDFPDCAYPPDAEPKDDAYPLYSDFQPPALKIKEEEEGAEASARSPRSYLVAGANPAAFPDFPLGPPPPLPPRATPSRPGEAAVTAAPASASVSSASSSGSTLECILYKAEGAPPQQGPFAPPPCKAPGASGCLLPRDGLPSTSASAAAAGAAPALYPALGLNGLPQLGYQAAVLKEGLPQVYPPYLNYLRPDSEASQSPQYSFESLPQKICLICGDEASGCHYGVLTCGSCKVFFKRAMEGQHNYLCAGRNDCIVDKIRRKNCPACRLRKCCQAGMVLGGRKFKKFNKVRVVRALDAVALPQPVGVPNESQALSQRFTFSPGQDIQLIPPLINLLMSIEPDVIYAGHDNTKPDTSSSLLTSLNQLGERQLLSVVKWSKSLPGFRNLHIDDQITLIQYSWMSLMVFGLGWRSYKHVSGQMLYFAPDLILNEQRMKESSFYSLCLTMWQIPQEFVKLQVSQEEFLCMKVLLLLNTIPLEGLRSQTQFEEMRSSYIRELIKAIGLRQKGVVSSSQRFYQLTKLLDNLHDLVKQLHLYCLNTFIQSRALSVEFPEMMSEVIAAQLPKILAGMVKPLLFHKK

[13] = Toxicity in CD-1 mouse assessed as effect on uterus weight at 25 mg/kg,ip for 7 days (Rvb= 0.033g); format: organism-based; conditions: in vivo, 168 h, time 7 day
Mus musculus [14] = assay: Effect on P4 induced PR protein level in CD-1 mouse uterus at 25 mg/kg, ip for 7 days by immunohistochemical staining method; format: functional, organism-based; conditions: time 7.0 day; outline: as §1
Mus musculus [15] = assay: Effect on GR expression in CD-1 mouse uterine stroma at 25 mg/kg, ip for 7 days by immunohistochemical analysis; format: functional, organism-based; conditions: time 7.0 day; outline: as §1
[16] = Toxicity in CD-1 mouse assessed as effect on MG weight at 25 mg/kg, ip for 7 days (Rvb= 0.22g); format: organism-based; conditions: in vivo, 168 h, time 7 day
Mus musculus [17] = assay: Effect on GR expression in CD-1 mouse uterine luminal epithelium at 25 mg/kg, ip for 7 days by immunohistochemical analysis; format: functional, organism-based; conditions: Uterine lumen, time 7.0 day; outline: as §1
[18] = Toxicity in CD-1 mouse assessed as effect on liver weight at 25 mg/kg, ip for 7 days (Rvb= 1.3 g); format: organism-based; conditions: in vivo, 168 h, time 7 day
[19] = Toxicity in P4 induced CD-1 mouse assessed as effect on uterus weight at 25 mg/kg,ip for 7 days (Rvb= 0.033g); format: organism-based; conditions: in vivo, 168 h, time 7 day
[20] = Antiproliferative activity against CD-1 mouse uterine epithelial cell at 25 mg/kg, ip for 7 days by immunohistochemistry method; format: functional; conditions: time 7 day
Outline: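 Ovariectomized CD-1 mice (n=5/group) received ip 10% DMSO vehicle, 1 mg/kg P4, 25 mg/kg compound, or P4 plus compound daily for 7 days. Formalin-fixed, paraffin 5 μm uterine sections underwent citrate antigen retrieval (100 °C, 30 min), then PCNA IHC (1:200, overnight 4 °C), ABC/DAB and hematoxylin counterstain. Read-out was the percentage of PCNA-positive luminal epithelial cells.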

[21] = Toxicity in P4 induced CD-1 mouse assessed as effect on MG weight at 25 mg/kg, ip for 7 days (Rvb= 0.22g); format: organism-based; conditions: in vivo, 168 h, time 7 day
[22] = Toxicity in P4 induced CD-1 mouse assessed as effect on MG weight at 10 mg/kg, ip for 7 days (Rvb= 0.22g); format: organism-based; conditions: in vivo, 168 h, time 7 day
Mus musculus [23] = assay: Effect on P4 induced GR expression in CD-1 mouse uterine luminal epithelium at 10 mg/kg, ip for 7 days by immunohistochemical analysis; format: functional, organism-based; conditions: Uterine lumen, time 7.0 day; outline: as §1
Mus musculus [24] = assay: Effect on P4 induced PR protein level in CD-1 mouse uterus at 10 mg/kg, ip for 7 days by immunohistochemical staining method; format: functional, organism-based; conditions: time 7.0 day
Mus musculus [25] = assay: Effect on P4 induced GR expression in CD-1 mouse uterine stroma at 10 mg/kg, ip for 7 days by immunohistochemical analysis; format: functional, organism-based; conditions: time 7.0 day; outline: as §1
[26] = Toxicity in P4 induced CD-1 mouse assessed as effect on glucose level at 10 mg/kg, ip for 7 days (Rvb=231.6 mg/dL); format: organism-based; conditions: in vivo, 168 h, time 7 day
[27] = Toxicity in P4 induced CD-1 mouse assessed as effect on liver weight at 10 mg/kg, ip for 7 days (Rvb= 1.3 g); format: organism-based; conditions: in vivo, 168 h, time 7 day
[28] = Toxicity in P4 induced CD-1 mouse assessed as effect on body weight at 10 mg/kg, ip for 7 days (Rvb= 30g); format: organism-based; conditions: in vivo, 168 h, time 7 day
[29] = Toxicity in P4 induced CD-1 mouse assessed as effect on uterus weight at 10 mg/kg,ip for 7 days (Rvb= 0.033g); format: organism-based; conditions: in vivo, 168 h, time 7 day
Mus musculus [30] = assay: Upregulation of P4 induced HAND2 expression in CD-1 mouse uterus at 10 mg/kg, ip for 7 days by immunohistochemical staining method; format: functional, organism-based; conditions: time 7.0 day
[31] = Antiproliferative activity against CD-1 mouse uterine epithelial cell at 1 mg/kg, ip for 7 days by immunohistochemistry method; format: functional; conditions: time 7 day
Outline: (§2)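 Ovariectomized CD-1 mice, 5 per group, dosed IP daily for 7 days: 10% DMSO vehicle, progesterone 1 mg/kg, baicalein 25 mg/kg, P4 1 mg/kg + baicalein 25 mg/kg, or P4 1 mg/kg + RU486 10 mg/kg. One uterine horn formalin-fixed, paraffin-embedded, cut at 5 μm. IHC: citrate antigen retrieval at 100 °C, primary antibody overnight at 4 °C, ABC/DAB, hematoxylin counterstain. For PCNA, the percentage of proliferating luminal epithelial cells was counted.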

Mus musculus [32] = assay: Effect on PR protein level in CD-1 mouse uterus at 1 mg/kg, ip for 7 days by immunohistochemical; format: functional, organism-based; conditions: time 7.0 day; outline: as §2
Mus musculus [33] = assay: Inhibition of ZBTB16 expression in CD-1 mouse uterus at 1 mg/kg, ip for 7 days by Immunohistochemical staining method; format: functional, organism-based; conditions: time 7.0 day; outline: as §2
Mus musculus [34] = assay: Effect on GR expression in CD-1 mouse uterine stromal at 1 mg/kg, ip for 7 days by immunohistochemical staining analysis; format: functional, organism-based; conditions: Stroma, time 7.0 day; outline: as §2

O=c1cc(-c2ccccc2)oc2cc(O)c(O)c(O)c12 [BAICALEIN]
inhibition (Mus musculus [1]): Active
Activity (Mus musculus [2]): inactive
Activity [3]: 179.8 mg/dL
Activity (Mus musculus [4]): inactive
Activity (Mus musculus [5]): Active
Activity [6]: 30 g
Activity (Mus musculus [7]): Active
Activity [8]: 196.2 mg/dL
Activity [9]: 1.2 g
inhibition (Mus musculus [10]): inactive
Activity [11]: 30 g
Activity (Mus musculus [12]): Active
IC50 (Glucocorticoid receptor): 19 µM
IC50 (Progesterone receptor): 15 µM
Activity [13]: 0.026 g
Activity (Mus musculus [14]): inactive
Activity (Mus musculus [15]): inactive
Activity [16]: 0.26 g
Activity (Mus musculus [17]): inactive
Activity [18]: 1.4 g
Activity [19]: 0.024 g
Activity [20]: 47%
Activity [21]: 0.23 g

CC#C[C@]1(O)CC[C@H]2[C@@H]3CCC4=CC(=O)CCC4=C3[C@@H](c3ccc(N(C)C)cc3)C[C@@]21C [MIFEPRISTONE]
Activity [22]: 0.17 g
Activity (Mus musculus [23]): Active
Activity (Mus musculus [24]): inactive
Activity (Mus musculus [25]): Active
Activity [26]: 198.2 mg/dL
Activity [27]: 1.2 g
Activity [28]: 29 g
Activity [29]: 0.021 g
Activity (Mus musculus [30]): inactive

CC(=O)[C@H]1CC[C@H]2[C@@H]3CCC4=CC(=O)CC[C@]4(C)[C@H]3CC[C@]12C [PROGESTERONE]
Activity [31]: 7%
Activity (Mus musculus [32]): inactive
Activity [8]: 209.4 mg/dL
Activity [11]: 30 g
Activity [13]: 0.021 g
inhibition (Mus musculus [33]): inactive
Activity [16]: 0.24 g
Activity (Mus musculus [34]): Active
Activity [18]: 1.4 g
